ChEMBL document CHEMBL2021901, “Antibacterial acylphloroglucinols from Hypericum olympicum” (2012)
Converted amounts (≈) assume the structure as drawn.

Tests used:
Staphylococcus aureus [1] = assay: Antibacterial activity against Staphylococcus aureus RN4220 overexpressing MsrA macrolide efflux protein after 24 hrs; type: functional; settings: RN4220, 24 h
How it was run: (§1)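 Strains grown on nutrient agar for 24 h at 37 °C before testing. Broth microdilution MIC used an inoculum of 5 × 10⁵ CFU, prepared in normal saline (9 g/L) against a 0.5 McFarland standard. Plates were incubated at 37 °C, then MTT (5 mg/mL methanolic stock) was added for 20 min. Growth was scored by colour change.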

Staphylococcus aureus [2] = assay: Antibacterial activity against Staphylococcus aureus ATCC 25923 after 24 hrs; type: functional; settings: ATCC 25923, 24 h; how it was run: as §1
Staphylococcus aureus [3] = assay: Antibacterial activity against Staphylococcus aureus XU212 overexpressing TetK tetracycline efflux pump after 24 hrs; type: functional; settings: XU212, 24 h; how it was run: as §1
Staphylococcus aureus [4] = assay: Antibacterial activity against Staphylococcus aureus EMRSA-15 after 24 hrs; type: functional; settings: EMRSA-15, 24 h; how it was run: as §1
Staphylococcus aureus [5] = assay: Antibacterial activity against Staphylococcus aureus SA-1199B overexpressing NorA MDR efflux pump after 24 hrs; type: functional; how it was run: as §1
Staphylococcus aureus [6] = assay: Antibacterial activity against Staphylococcus aureus EMRSA-16 after 24 hrs; type: functional; settings: EMRSA-16, 24 h; how it was run: as §1
[7] = tested on: Mycolicibacterium smegmatis; assay: Antimycobacterial activity against Mycobacterium smegmatis MC2 2700 expressing Mycobacterium tuberculosis fatty acid synthase 1 gene after 72 hrs by MTT assay; type: functional; settings: MC2 2700, 72 h
How it was run: (§2)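 Mycobacteria were grown on Columbia agar with 7% defibrinated horse blood, subcultured, and incubated 72 h at 37 °C before the assay. Broth microdilution MIC used an inoculum of 5 × 10⁵ CFU in normal saline, set against a 0.5 McFarland standard. Plates were incubated at 37 °C, then MTT (5 mg/mL methanolic stock) was added for 20 min. Growth was read by colour change.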

Mycolicibacterium phlei = assay: Antimycobacterial activity against Mycobacterium phlei ATCC 11758 after 72 hrs by MTT assay; type: functional; settings: ATCC 11758, 72 h
How it was run: (§3)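 Mycobacterium strains were subcultured on Columbia agar with 7% defibrinated horse blood at 37 °C for 72 h before assay. The inoculum was 5 × 10⁵ CFU in normal saline (9 g/L), set against a 0.5 McFarland standard. Microtiter plates were incubated at 37 °C. MIC was read after adding MTT (5 mg/mL methanolic stock) for 20 min, with growth shown by colour change.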

[8] = tested on: Mycolicibacterium smegmatis; assay: Antimycobacterial activity against Mycobacterium smegmatis ATCC 14468 after 72 hrs by MTT assay; type: functional; settings: ATCC 14468, 72 h; how it was run: as §2
[9] = tested on: Mycolicibacterium fortuitum; assay: Antimycobacterial activity against Mycobacterium fortuitum ATCC 6841 after 72 hrs by MTT assay; type: functional; settings: ATCC 6841, 72 h; how it was run: as §3
Pseudomonas aeruginosa [10] = assay: […] activity against Pseudomonas aeruginosa K767 after 24 hrs; type: functional; settings: K767, 24 h; how it was run: as §1
Pseudomonas aeruginosa [11] = assay: […] activity against Pseudomonas aeruginosa K1119 after 24 hrs; type: functional; settings: K1119, 24 h; how it was run: as §1
Salmonella typhimurium [12] = assay: […] activity against Salmonella enterica serovar Typhimurium L10 after 24 hrs; type: functional, Salmonella enterica subsp. enterica serovar Typhimurium; settings: L10, 24 h
How it was run: (§4)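 The microdilution inoculum was 5 × 10⁵ CFU in normal saline (9 g/L), matched to a 0.5 McFarland standard. Plates were incubated at 37 °C. MTT (5 mg/mL methanolic stock) was added for 20 min, and colour change indicated growth for the MIC readout.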

Salmonella typhimurium [13] = assay: […] activity against Salmonella enterica serovar Typhimurium L354 after 24 hrs; type: functional, Salmonella enterica subsp. enterica serovar Typhimurium; settings: L354, 24 h; how it was run: as §4

Row | SMILES | MIC (Staphylococcus aureus [1]) | MIC (Staphylococcus aureus [2]) | MIC (Staphylococcus aureus [3]) | MIC (Staphylococcus aureus [4]) | MIC (Staphylococcus aureus [5]) | MIC (Staphylococcus aureus [6]) | MIC [7] [µM] | MIC (Mycolicibacterium phlei) [µM] | MIC [8] [µM] | MIC [9] [µM] | MIC (Pseudomonas aeruginosa [10]) [µM] | MIC (Pseudomonas aeruginosa [11]) [µM] | MIC (Salmonella typhimurium [12]) [µM] | MIC (Salmonella typhimurium [13]) [µM]
1 | C=C(C)C(CC/C(C)=C/COc1cc(O)cc(O)c1C(=O)C(C)CC)OO (stereo unspecified) [OLYMPICIN D] | 64 µg/mL | 64 µg/mL | 64 µg/mL | 64 µg/mL | 64 µg/mL | 64 µg/mL |  |  |  |  |  |  |  | 
2 | CC[C@@H](CO)NCCN[C@@H](CC)CO [ETHAMBUTOL] |  |  |  |  |  |  | 2.4 (≈ 0.49 µg/mL) | 2.4 (≈ 0.49 µg/mL) | 2.4 (≈ 0.49 µg/mL) | 2.4 (≈ 0.49 µg/mL) |  |  |  | 
3 | CC[C@H]1OC(=O)[C@H](C)[C@@H](O[C@H]2C[C@@](C)(OC)[C@@H](O)[C@H](C)O2)[C@H](C)[C@@H](O[C@@H]2O[C@H](C)C[C@H](N(C)C)[C@H]2O)[C@](C)(O)C[C@@H](C)C(=O)[C@H](C)[C@@H](O)[C@]1(C)O [ERYTHROMYCIN] | 349 µM |  |  |  |  |  |  |  |  |  |  |  |  | 
4 | C=C(C)C(O)CC/C(C)=C/COc1cc(O)cc(O)c1C(=O)C(C)CC (stereo unspecified) [OLYMPICIN C] | 64 µg/mL | 64 µg/mL | 64 µg/mL | 64 µg/mL | 64 µg/mL | 64 µg/mL |  |  |  |  |  |  |  | 
5 | CCn1cc(C(=O)O)c(=O)c2cc(F)c(N3CCNCC3)cc21 [NORFLOXACIN] |  | 3.1 µM |  |  | 100 µM |  |  |  |  |  | 6.2 (≈ 1.98 µg/mL) | 6.2 (≈ 1.98 µg/mL) |  | 
6 | CC[C@H](C)C(=O)c1c(O)cc(O)cc1OC/C=C(\C)CCC=C(C)C [OLYMPICIN A] | 2.9 µM | 2.9 µM | 2.9 µM | 1.45 µM | 2.9 µM | 2.9 µM | 11.6 (≈ 4.02 µg/mL) | 11.6 (≈ 4.02 µg/mL) | 11.6 (≈ 4.02 µg/mL) | 23.2 (≈ 8.04 µg/mL) | > 1000 | > 1000 | > 1000 | > 1000
7 | Cc1onc(-c2ccccc2)c1C(=O)N[C@@H]1C(=O)N2[C@@H]1SC(C)(C)[C@@H]2C(=O)O [OXACILLIN] |  |  |  | 79 µM |  | 1280 µM |  |  |  |  |  |  |  | 
8 | NNC(=O)c1ccncc1 [ISONIAZID] |  |  |  |  |  |  | 14.6 (≈ 2 µg/mL) | 14.6 (≈ 2 µg/mL) | 14.6 (≈ 2 µg/mL) | 29.2 (≈ 4 µg/mL) |  |  |  | 
9 | CCC(C)C(=O)c1c(O)cc(O)cc1OC/C=C(\C)CCC1OC1(C)C (stereo unspecified) [OLYMPICIN E] | 64 µg/mL | 64 µg/mL | 64 µg/mL | 64 µg/mL | 64 µg/mL | 64 µg/mL |  |  |  |  |  |  |  | 
10 | CN(C)[C@@H]1C(O)=C(C(N)=O)C(=O)[C@@]2(O)C(O)=C3C(=O)c4c(O)cccc4[C@@](C)(O)[C@H]3C[C@@H]12 [TETRACYCLINE] |  |  | 288 µM |  |  |  |  |  |  |  |  |  | 2.3 (≈ 1.02 µg/mL) | 2.3 (≈ 1.02 µg/mL)
11 | CC[C@H](C)C(=O)c1c(O)cc(O)cc1OC/C=C(\C)C/C=C/C(C)(C)O [OLYMPICIN B] | 64 µg/mL | 64 µg/mL | 64 µg/mL | 64 µg/mL | 64 µg/mL | 64 µg/mL |  |  |  |  |  |  |  | 
